Assay results published in ChEMBL document CHEMBL1142431, “Benzodioxoles: novel cannabinoid-1 receptor inverse agonists for the treatment of obesity” (J Med Chem, 2008).
Active and inactive are the calls of the source. The calls are words filed in the database; no cut-off is given here.

Columns and labels:
Homo sapiens [1] = species: Homo sapiens; experiment: Selectivity for human CB1 receptor over human CCK2 receptor
Cannabinoid receptor 1 [2] = target: T1, Cannabinoid receptor 1 (Homo sapiens, UniProt P21554); experiment: Activity at human CB1R expressed in HEK293 cells assessed as intracellular cAMP level; assay type: functional, cell-based
[3] = Selectivity for human CB1 receptor over chloride channel
[4] = Selectivity for human CB1 receptor over kainate receptor
Homo sapiens [5] = species: Homo sapiens; experiment: Selectivity for human CB1 receptor over human ETA receptor
Homo sapiens [6] = species: Homo sapiens; experiment: Selectivity for human CB1 receptor over human AT1 receptor
Homo sapiens [7] = species: Homo sapiens; experiment: Selectivity for human CB1 receptor over human adenosine A2A receptor
[8] = Selectivity for human CB1 receptor over PCP receptor
Homo sapiens [9] = species: Homo sapiens; experiment: Selectivity for human CB1 receptor over human adenosine A3 receptor
[10] = Selectivity for human CB1 receptor over sigma receptor
Mus musculus = experiment: Reversal of CP-55940-induced hypothermia in NMRI mouse assessed as rectal temperature at 30 mg/kg, ip; assay type: functional; details: route intraperitoneal, read-out: ID50 (the source's name)
Outline: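 Mice housed eight per group, eight per dose, habituated at least 2 h. Test compound in 0.3% Tween 80 (10 mL/kg) given 90 min before CP 55940 (0.3 mg/kg iv, same vehicle). Body temperature read 20 min before compound, just before CP 55940, and 20 min after it.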

Homo sapiens [11] = species: Homo sapiens; experiment: Selectivity for human CB1 receptor over human dopamine D2S receptor
Cannabinoid receptor 1 [12] = target: T1, Cannabinoid receptor 1; experiment: biochemical; assay type: cell-based, HEK293
Liver microsomes = experiment: Clearance in rat liver microsomes; assay type: ADME, Microsome; details: microsomes
Outline: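 Test compound at 2 µM incubated with liver microsomes (0.5 mg protein/mL) in 50 mM potassium phosphate pH 7.4 at 37 °C. Reaction started with an NADPH-generating system (glucose-6-phosphate 3.2 mM, NADP 2.6 mM, MgCl2 6.5 mM). Six samples over 30 min, quenched in methanol with internal standard, then LC-MS/MS for substrate depletion. CLint taken from the first-order decay, normalized to protein.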

Rattus norvegicus = experiment: Reduction in progression of body weight in diet-induced obesity Sprague-Dawley rat model at 1 mg/kg, po for 16 days; assay type: functional, organism-based; design: dose 1 mg/kg
Outline: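 Obese Sprague-Dawley rats (HFD 10 weeks from 3 weeks old, selected as >2 SD above chow controls), n = 9 per group, gavage-adapted 3 days, then dosed daily by gavage at 5:00 p.m. for 16 days in water with 7.5% gelatine and 0.62% NaCl, 2 mL/kg; body weight and food intake recorded daily.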

Homo sapiens [13] = species: Homo sapiens; experiment: Selectivity for human CB1 receptor over human NET
[14] = Selectivity for human CB1 receptor over adrenergic alpha-2 receptor
Homo sapiens [15] = species: Homo sapiens; experiment: Selectivity for human CB1 receptor over human adenosine A1 receptor
Homo sapiens [16] = species: Homo sapiens; experiment: Selectivity for human CB1 receptor over human glucocorticoid receptor
[17] = Partition coefficient, log D at pH 6.5; assay type: physicochemical; details: octanol/water

T1 sequence (P21554 whole entry): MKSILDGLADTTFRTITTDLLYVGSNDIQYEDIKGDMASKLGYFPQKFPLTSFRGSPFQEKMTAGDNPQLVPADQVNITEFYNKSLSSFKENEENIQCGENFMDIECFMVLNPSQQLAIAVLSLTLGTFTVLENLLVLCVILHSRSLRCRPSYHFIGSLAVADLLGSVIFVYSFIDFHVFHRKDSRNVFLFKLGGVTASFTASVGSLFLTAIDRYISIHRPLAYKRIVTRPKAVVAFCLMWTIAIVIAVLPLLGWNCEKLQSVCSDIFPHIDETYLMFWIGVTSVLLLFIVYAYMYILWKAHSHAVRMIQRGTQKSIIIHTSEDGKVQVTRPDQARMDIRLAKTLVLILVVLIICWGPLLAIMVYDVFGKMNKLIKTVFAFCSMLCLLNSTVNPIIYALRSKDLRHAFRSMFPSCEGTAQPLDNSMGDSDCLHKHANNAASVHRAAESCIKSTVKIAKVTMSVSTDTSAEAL

Question: For O=C(c1cc2c(cc1F)O[C@](c1ccc(F)cc1)(c1ccc(Cl)cc1Cl)O2)N1CCOCC1, which Selectivity ratio (Homo sapiens [1]) is on record?
Answer: 300

Question: And the EC50 (Cannabinoid receptor 1 [2])?
Answer: 8 nM

Question: What about the Selectivity ratio [3] of the same compound?
Answer: 300

Question: And the Selectivity ratio [4]?
Answer: 300

Question: And the Selectivity ratio (Homo sapiens [5])?
Answer: 300

Question: And the Selectivity ratio (Homo sapiens [6])?
Answer: 300

Question: And the Selectivity ratio (Homo sapiens [7])?
Answer: 300

Question: And the Selectivity ratio [8]?
Answer: 300

Question: And the Selectivity ratio (Homo sapiens [9])?
Answer: 300

Question: And the Selectivity ratio [10]?
Answer: 300

Question: What about the ED50 (Mus musculus) of the same compound?
Answer: 4 mg/kg

Question: And the Selectivity ratio (Homo sapiens [11])?
Answer: 300

Question: And the Ki (Cannabinoid receptor 1 [12])?
Answer: 3.3 nM

Question: What about the clearance (Liver microsomes) of the same compound?
Answer: 27 µL/min/mg

Question: And the Activity (Rattus norvegicus)?
Answer: Active

Question: And the Selectivity ratio (Homo sapiens [13])?
Answer: 300

Question: What about the Selectivity ratio [14] of the same compound?
Answer: 300

Question: And the Selectivity ratio (Homo sapiens [15])?
Answer: 300

Question: What about the Selectivity ratio (Homo sapiens [16]) of the same compound?
Answer: 300

Question: And the logD [17]?
Answer: > 4
